# Compound activity (PubChem)
# ABHD5-PLIN5 inh = ABHD5-PLIN5 interaction inhibitors, primary screen, cell lysate, split luciferase complementation, luminescence | Split G. princeps luciferase complementation, 4 h | inhibition, % at 4 µM | hit rate 0.78% among 360,000 | AID 602281, 2012;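 active = inhibition above the mean inhibition across every tested compound plus 3 SD, cut at about 22% in these data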;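 note: 0% = DMSO only wells and the 100% control is not disclosed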
# Arrestin-AP2 inh = inhibitors of beta-arrestin/AP2 binding, primary screen, biochemical, GPCR trafficking, flow cytometry | beta-arrestin 1 C-terminal peptide binding to AP2 beta2-adaptin appendage (human) | FITC-arrestin peptide / GST-AP2 beads; AP2 beta2 appendage carries R879A mutation | inhibition, % at 10 µM | hit rate 0.31% among 340,000;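 active = inhibition above a set limit, near 3 SD of compounds lacking own fluorescence, cut at about 54% in these data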;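 note: plate controls were DMSO wells for no effect and 5 µM unlabelled arrestin peptide for full effect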
#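 test system = AP2 appendage R879A on GSH beads | buffer or medium = PBS plus Tween 20 (0.05%) and BSA (0.1%) | incubation = 12 min plus 1 h, RT | detection = bead flow cytometry, FITC channel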
# UHRF1 binding = UHRF1 methylated DNA binding inhibitors, primary screen, counter-screen for MBD2 inhibitor project, biochemical, TR-FRET, human UHRF1, single concentration; inhibition, % at 4.4 µM; AID 687016, 2013; hit rate 0.75% among 370,000; E3 ubiquitin-protein ligase UHRF1 (Homo sapiens), Q96T88; UHRF1 binding to methylated oligo; in the data active = inhibition above about 21%;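 note: UHRF1 SRA domain binding a hemimethylated CpG hairpin DNA probe; 0% = median of test compound wells and 100% = reference inhibitor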
# Target sequence (Q96T88 whole entry, looked up, the tested form may be a part): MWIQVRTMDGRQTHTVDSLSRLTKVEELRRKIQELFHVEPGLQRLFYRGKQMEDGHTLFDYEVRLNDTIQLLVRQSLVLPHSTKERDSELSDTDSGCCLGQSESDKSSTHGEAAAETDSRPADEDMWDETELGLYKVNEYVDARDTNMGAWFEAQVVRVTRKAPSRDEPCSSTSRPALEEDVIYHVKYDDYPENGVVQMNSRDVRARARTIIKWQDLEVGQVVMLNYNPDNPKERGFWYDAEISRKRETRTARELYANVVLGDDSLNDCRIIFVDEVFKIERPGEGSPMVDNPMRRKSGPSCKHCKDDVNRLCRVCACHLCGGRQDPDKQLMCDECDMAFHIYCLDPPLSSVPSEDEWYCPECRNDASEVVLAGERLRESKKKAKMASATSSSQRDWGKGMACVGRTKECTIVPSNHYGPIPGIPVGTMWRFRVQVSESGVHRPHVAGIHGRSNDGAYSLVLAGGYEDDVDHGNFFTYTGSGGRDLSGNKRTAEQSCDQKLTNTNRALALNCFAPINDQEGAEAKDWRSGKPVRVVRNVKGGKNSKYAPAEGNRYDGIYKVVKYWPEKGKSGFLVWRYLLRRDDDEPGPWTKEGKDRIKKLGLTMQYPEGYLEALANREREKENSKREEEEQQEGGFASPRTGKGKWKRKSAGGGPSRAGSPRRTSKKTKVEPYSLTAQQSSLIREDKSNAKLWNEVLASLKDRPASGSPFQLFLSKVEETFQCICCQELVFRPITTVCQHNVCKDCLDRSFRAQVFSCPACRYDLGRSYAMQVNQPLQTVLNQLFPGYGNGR
# Rin1 Abl inh = inhibitors of Rin1-Abl protein binding, primary screen, biochemical, TR-FRET; Tyrosine-protein kinase ABL1 (Homo sapiens) + Ras and Rab interactor 1 (Homo sapiens), …; inhibition, % at 7.35 µM; hit rate 0.4% among 360,000; AID 588664, 2011; in the data active = inhibition above about 5%, passing the limit was not always enough
# B2AR ag = beta2AR agonists driving receptor internalization, primary screen, cell-based, FAP fluorogen, flow cytometry. Am2.2-beta2AR cells. AID 504454, 2011. Beta-2 adrenergic receptor (Homo sapiens), P07550. hit rate 0.43% among 340,000. response, % (concentration not given with the values);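 active = response above a set limit, near 3 SD of response in nonfluorescent compounds, cut at about 42% in these data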
# MBD2 DNA inh = inhibitors of MBD2 binding to methylated DNA, primary screen, biochemical, TR-FRET, DNA-binding domain, human; MBD2 binding to methylated oligonucleotide; inhibition, % at 4.4 µM; hit rate 0.31% among 370,000; in the data active = inhibition above about 13%
# Arr AP2 CP1 = inhibitors of arrestin peptide binding to AP2, confirmation, biochemical, cherry pick 1, flow cytometry beads; hit rate 2% among 1,300; GST-AP2 beads, FITC arrestin peptide binding; GST-fused beta2-adaptin appendage, R879A mutant; inhibition, % at 10 µM; shares compounds with Arrestin-AP2 inh;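 active = inhibition above a set limit, roughly 3 SD of non-fluorescent compound noise, cut at about 38% in these data; inactive = inhibition at or below that limit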;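 note: loss of bead fluorescence from 50 nM FITC arrestin peptide bound to appendage; 0% = negative control wells and 100% = excess unlabelled arrestin peptide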
# GST GSH counter = GST-fluorescein capture on glutathione beads, confirmation, artefact control for arrestin-AP2 inhibitor project, biochemical, cherry pick 1, flow cytometry | shares compounds with Arrestin-AP2 inh | GST-fluorescein binding to GSH beads, fluorescence, counter-screen | inhibition, % at 10 µM | hit rate 2% among 1,300 | AID 588338, 2011;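 active = inhibition above 50%, about 3 SD of the inhibition seen with non-fluorescent compounds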;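 note: fluorescein maleimide labelled GST captured on 4 micron glutathione beads; higher means more loss of bead fluorescence from quenching or blocked binding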
# Active calls of the source: *; nt = not tested or not shown. Shown are actives, neighbours in structure and some others; about 2.5% of the full set was active somewhere.
SMILES,ABHD5-PLIN5 inh,Arrestin-AP2 inh,UHRF1 binding,Rin1 Abl inh,B2AR ag,MBD2 DNA inh,Arr AP2 CP1,GST GSH counter
O=C(NC1CCCCCC1)c1cc(S(=O)(=O)N2CCOCC2)ccc1N1CCCCC1,6.6,-8.2,5.8,-2.7,1.7,-6.8,-8.1,-3.9
C/C(=N\NC(=O)c1ccc(CSc2nncn2C)cc1)c1ccc2ccccc2c1,3.1,55.0*,-7.1,-1.8,-5.0,-2.1,3.5,-2.7
Cc1cc(/C=C2/NC(=O)NC2=O)c(C)n1-c1ccc(N2CCOCC2)cc1,5.5,28.4,-0.2,-4.3,2.9,-1.3,nt,nt
O=C(OC12CCCN(C1)/C(=C/c1cccc(Cl)c1)C2)c1ccc(F)cc1 (stereo not drawn),nt,nt,3.2,nt,nt,0.7,nt,nt
COc1ccc(C(=O)C2CCCN(Cc3cn[nH]c3-c3ccc(F)cc3)C2)cc1OC (stereo not drawn),-0.7,10.4,-2.0,2.2,-9.1,-5.5,nt,nt
CCN1/C(=C/c2ccc3cc(C)ccc3[n+]2CC)Sc2ccc3sccc3c21,5.2,75.1*,nt,-10.0,nt,nt,42.5*,139.7*
O=C(C1CCN(S(=O)(=O)c2cc(Cl)ccc2Cl)CC1)N1CCOCC1,3.4,56.0*,-4.2,1.7,-1.3,0.9,-1.9,-5.9
Cc1noc(C(=O)NCc2ccccc2)c1Cl,9.4,-4.4,-1.0,3.7,2.8,4.2,nt,nt
CCCn1c(NC(=O)c2ccccc2)nc(Cc2ccccc2)c1-c1ccc(OC)cc1,nt,nt,-0.2,nt,nt,4.7,nt,nt
COC(=O)c1cc(-c2ccc(F)cc2OCc2ccccc2)c(=O)n2c1CCC2,nt,nt,1.6,nt,nt,1.8,nt,nt
CC(C)CCNC(=O)CCC(=O)NNc1nc2ccccc2c2nc(-c3ccccc3)nn12,1.1,62.5*,-0.1,-0.9,7.5,-5.4,-1.6,2.5
CCOC(=O)COc1ccc(C(C)c2ccc(NC(=O)OC(C)(C)C)cc2)cc1 (stereo not drawn),nt,nt,-1.8,nt,nt,-2.1,nt,nt
O=C(NCc1ccccc1Cl)C1CCC(CNS(=O)(=O)c2cccc3cccnc23)CC1 (stereo not drawn),nt,nt,4.7,nt,nt,4.2,nt,nt
NS(=O)(=O)c1ccc(NC(=O)C2C3C=CC(C3)C2C(=O)O)cc1 (stereo not drawn),4.7,57.8*,-0.5,5.0,-1.7,1.2,24.1,-7.0
CC(C)CN(C(=O)c1ccc(S(=O)(=O)N2CCCC2)cc1)C1CCS(=O)(=O)C1 (stereo not drawn),-1.1,54.6*,-0.6,3.1,-1.4,5.7,8.3,-8.3
CCOC(=O)C1=CC[C@H]2c3c(c4ccc(OC)cc4n3C)C(=O)C1N2S(=O)(=O)c1ccc(C)cc1,-6.2,58.3*,13.2,0.2,-3.2,0.8,12.3,-3.7
CC(C)Cn1c(N)c(C(=O)COC(=O)c2ccccc2F)c(=O)n(C)c1=O,-0.9,3.6,-0.9,0.8,-10.3,-4.1,-1.1,0.3
C1=C(CCNc2nnnn2-c2ccccc2)CCCC1,-2.1,54.7*,-2.7,0.4,-1.6,2.3,3.9,-1.4
Cc1ccc(S(=O)(=O)N2C=C(c3ccccc3)c3ccccc3-c3ccccc32)cc1,nt,nt,-0.4,nt,nt,0.5,nt,nt
COc1ccc(C(=O)c2ncc(C(F)(F)F)cc2Cl)cc1,-2.7,16.1,0.0,1.7,-11.8,0.4,nt,nt
CC(Oc1cccc(Cl)c1)C(=O)Nc1cc(S(=O)(=O)N2CCOCC2)ccc1N1CCCC1 (stereo not drawn),7.3,62.4*,-0.6,-1.1,2.7,-4.6,2.5,0.8
CCn1ncc(Cl)c1C(=O)Nc1cc([N+](=O)[O-])ccc1OC,-0.5,105.5*,-3.2,2.5,-6.5,-2.0,-1.8,13.8
COC(=O)[C@H](CC(C)C)N1Cc2nnn(CC3CCCCC3)c2-c2cc(F)ccc2S1(=O)=O,nt,nt,0.4,nt,nt,-1.1,nt,nt
COc1ccc(NC(=O)C2C3C=CC(C3)C2C(=O)O)cc1 (stereo not drawn),-2.2,-18.1,-1.8,2.2,-3.2,-6.2,nt,nt
Cc1cc(OCC(=O)Nc2nccs2)c2c(C)cc(=O)oc2c1,0.6,60.3*,-1.8,-0.9,8.1,-5.0,2.2,-0.8
SMILES,ABHD5-PLIN5 inh,Arrestin-AP2 inh,UHRF1 binding,Rin1 Abl inh,B2AR ag,MBD2 DNA inh,Arr AP2 CP1,GST GSH counter
COc1ccc(-c2csc3ncnc(N4CCN(c5ccccc5O)CC4)c23)cc1,3.6,55.8*,nt,-2.6,11.0,nt,-12.0,-3.3
Cn1c(N)c(C(=O)COC(=O)c2ccc(C(F)(F)F)cc2)c(=O)n(C)c1=O,-0.8,-11.2,-0.4,4.7,-2.5,-1.8,-10.1,-4.0
Cc1ccc(OCc2cn3cccnc3n2)cc1,1.2,67.0*,-0.4,4.0,-14.4,4.0,-4.8,10.9
COC(=O)C1=C(C(=O)OC)[C@@]2([C@@H](Cc3ccc(C)cc3)Nc3ccccc3)C=C[C@@H]1O2,nt,nt,0.3,nt,nt,0.1,nt,nt
Cc1ccc(Sc2ncccc2COC(=O)Nc2ccccc2)cc1,-4.5,13.5,-0.7,-0.4,3.8,-0.4,nt,nt
Fc1cccc(F)c1/C=N/Nc1ccccn1,-2.2,55.2*,-0.6,-4.8,-10.9,0.9,-4.3,-2.1
COc1ccc(NC(=O)CN(C)C(=O)C(NC(=O)c2ccco2)C(C)C)cc1 (stereo not drawn),13.5,60.8*,4.3,0.6,2.9,-0.8,0.5,-1.9
O=C(NCc1ccco1)c1cc(S(=O)(=O)N2CCCC2)ccc1Cl,9.9,54.4*,0.2,0.0,0.2,-1.7,0.9,-15.3
CC(=O)Nc1ccc(C(=O)COC(=O)c2cc(C)oc2C)c(F)c1,12.3,72.4*,2.3,1.5,6.5,7.6,-0.3,-1.6
O=C(NCCCN1CCN(c2ccc(F)cc2)CC1)Nc1ccccc1,nt,nt,-1.8,nt,nt,-1.1,nt,nt
CC(=O)/C(=N\Nc1ccccc1)Sc1nnc(-c2ccccc2)n1-c1ccccc1,-2.2,91.2*,-5.1,-4.3,-15.9,0.5,8.2,4.8
COc1ccc(C(=O)/C=C/c2ccccc2OC)c(OC(=O)c2ccc([N+](=O)[O-])cc2)c1,-0.6,1.6,-2.5,-2.0,-0.8,-0.5,nt,nt
O=C(CSc1nc2ccc([N+](=O)[O-])cc2[nH]1)c1ccc2ccccc2c1,-3.7,105.8*,-2.3,-3.2,9.5,1.6,-4.6,3.9
O=C(NNC(=O)c1ccc(Cl)nc1)c1ccncc1,8.1,57.0*,-1.9,-0.6,3.4,-2.0,-4.0,-4.6
